In ChEMBL document CHEMBL3102692 (Bioorg Med Chem Lett, 2014):
Calls of active or inactive are those of the source. No cut-off for these calls is given here.

Tests used:
Beta-secretase 1 [1] = biological target: T1, Beta-secretase 1 (Homo sapiens, UniProt P56817); assay: Inhibition of recombinant BACE1 (unknown origin) at 0.67 mM
Beta-secretase 1 [2] = biological target: T1, Beta-secretase 1; assay: Inhibition of recombinant BACE1 (unknown origin) at 1.3 mM
Summary of the method: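 Recombinant BACE1 was incubated with a synthetic dodecapeptide substrate carrying the Swedish-type BACE1 cleavage sequence, in 40 mM AcONa buffer (pH 4.0) with 10% glycerol, 10 mM DTT and 4 M NaCl. The reaction mixture was analysed by reversed-phase C18 HPLC using a 10–40% MeCN gradient over 30 min in aq 0.1% TFA. Inhibition was read from the decrease of the substrate.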

Beta-secretase 1 [3] = biological target: T1, Beta-secretase 1; assay: Inhibition of recombinant BACE1 (unknown origin)
Beta-secretase 1 [4] = biological target: T1, Beta-secretase 1; assay: Non-competitive inhibition of recombinant BACE1 (unknown origin) by Lineweaver-Burk plot analysis

T1 sequence (P56817 whole entry): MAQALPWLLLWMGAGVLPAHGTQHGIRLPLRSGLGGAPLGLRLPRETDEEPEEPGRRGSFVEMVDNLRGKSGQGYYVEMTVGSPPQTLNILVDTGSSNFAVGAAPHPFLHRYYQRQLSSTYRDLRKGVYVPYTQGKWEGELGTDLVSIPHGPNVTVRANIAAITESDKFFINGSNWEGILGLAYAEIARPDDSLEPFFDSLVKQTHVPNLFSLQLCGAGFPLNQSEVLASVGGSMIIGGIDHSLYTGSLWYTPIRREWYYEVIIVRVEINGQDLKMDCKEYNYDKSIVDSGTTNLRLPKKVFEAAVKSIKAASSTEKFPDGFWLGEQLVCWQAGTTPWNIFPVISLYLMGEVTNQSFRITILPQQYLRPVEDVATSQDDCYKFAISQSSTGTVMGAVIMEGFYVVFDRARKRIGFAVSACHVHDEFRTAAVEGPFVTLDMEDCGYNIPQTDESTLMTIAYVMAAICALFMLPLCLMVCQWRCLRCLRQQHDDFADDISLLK

Structure (SMILES)	inhibition (Beta-secretase 1 [1])	other results
COc1ccc(/C=C/C(=O)/C=C(O)/C=C/c2ccc(OC)c(OC)c2)cc1OC	0%	–
COc1cc(/C=C/C(=O)/C=C(O)/C=C/c2ccc(Br)cc2)ccc1O	5%	–
COc1cc(/C=C/C(O)=C/C(=O)/C=C/c2ccc(O[Si](C)(C)C(C)(C)C)c(OC)c2)ccc1O	–	inhibition (Beta-secretase 1 [2]): 22%
COCCOCOc1ccc(/C=C/C(=O)/C=C(O)/C=C/c2ccc(OCOCCOC)c(OC)c2)cc1OC	–	inhibition (Beta-secretase 1 [2]): 19%
O=C(/C=C(O)/C=C/c1ccc[nH]1)/C=C/c1ccc(O)c(O)c1	30%	–
COCCOCOc1ccc(CCC(=O)CC(O)CCc2ccc(OCOCCOC)c(OC)c2)cc1OC (stereo unspecified)	–	inhibition (Beta-secretase 1 [2]): 15%
N#Cc1cccc(/C=C/C(O)=C/C(=O)/C=C/c2ccc(O)c(O)c2)c1	21%	–
COc1ccc(CCC(O)C(C(C)C)C(O)CCc2ccc(OC)c(OC)c2)cc1OC (stereo unspecified)	9%	–
O=C(/C=C(O)/C=C/c1ccc(O)c(O)c1)/C=C/c1ccc(O)c(O)c1	25%	IC50 (Beta-secretase 1 [3]): 2200 µM
COCCOCOc1ccc(/C=C/C(=O)/C=C(O)/C=C/c2ccc(O)c(OC)c2)cc1OC	–	inhibition (Beta-secretase 1 [2]): 17%
COc1ccccc1/C=C/C(O)=C/C(=O)/C=C/c1ccc(O)c(O)c1	47%	IC50 (Beta-secretase 1 [3]): 1400 µM
O=C(/C=C(O)/C=C/c1c[nH]c2ccccc12)/C=C/c1ccc(O)c(O)c1	71%	IC50 (Beta-secretase 1 [3]): 450 µM
O=C(/C=C(O)/C=C/c1cccc([N+](=O)[O-])c1)/C=C/c1ccc(O)c(O)c1	18%	IC50 (Beta-secretase 1 [3]): 1800 µM
COCCOCOC(=C\C(=O)/C=C/c1ccc(OCOCCOC)c(OC)c1)/C=C/c1ccc(OCOCCOC)c(OC)c1	–	inhibition (Beta-secretase 1 [2]): 36%
O=C(/C=C(O)/C=C/c1cccc(O)c1)/C=C/c1cccc(O)c1	33%	–
O=C(/C=C(O)/C=C/c1ccccc1)/C=C/c1ccc(O)c(O)c1	26%	–
COc1ccc(CCCC(C(=O)CCc2ccc(OC)c(OC)c2)C(C)C)cc1OC (stereo unspecified)	5%	–
O=C(/C=C(O)/C=C/c1ccc(O)cc1)/C=C/c1ccc(O)c(O)c1	18%	–
COc1cc(/C=C/C(O)=C/C(=O)/C=C/c2ccc(O)cc2)ccc1O [DEMETHOXYCURCUMIN]	35%	IC50 (Beta-secretase 1 [3]): 1600 µM
COc1cc(CCC(=O)/C=C(\O)CCc2ccc(O)c(OC)c2)ccc1O	–	inhibition (Beta-secretase 1 [2]): 7%
O=C(/C=C(O)/C=C/c1cccnc1)/C=C/c1ccc(O)c(O)c1	21%	–
COc1ccc(CCC(=O)C(C(C)C)C(O)CCc2ccc(OC)c(OC)c2)cc1OC (stereo unspecified)	1%	–
COc1cc(CCC(=O)CC(O)CCc2ccc(O)c(OC)c2)ccc1O (stereo unspecified)	–	inhibition (Beta-secretase 1 [2]): 7%
COCCOCOc1ccc(CCC(=O)/C=C(\O)CCc2ccc(OCOCCOC)c(OC)c2)cc1OC	–	inhibition (Beta-secretase 1 [2]): 17%
COCOc1ccc(/C=C/C(=O)/C=C(O)/C=C/c2ccc(OCOC)c(OC)c2)cc1OC	7%	–
O=C(/C=C(O)/C=C/c1ccccc1O)/C=C/c1ccc(O)c(O)c1	100%	IC50 (Beta-secretase 1 [3]): 250 µM; inhibition (Beta-secretase 1 [4]): Active
COc1cc(/C=C/C(=O)/C(=C(O)/C=C/c2ccc(O)c(OC)c2)C(C)C)ccc1O	6%	–
O=C(/C=C(O)/C=C/c1ccccc1)/C=C/c1ccccc1	1%	–
COc1ccc(/C=C/C(=O)/C(=C(O)/C=C/c2ccc(OC)c(OC)c2)C(C)C)cc1OC	4%	–
